One data set relates to HCT-116. Kind of data set: Antiproliferative activity against human HCT116 cells incubated for 72 hrs by MTT assay. In kind it is functional, cell-based. The settings on record: HCT-116, 72 h. In outline:
(§1)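 HCT-116, MCF-7 and U-87 MG grown in DMEM with 10% FBS, 37 °C, 5% CO2; 3000-5000 cells/well preincubated 24 h, then compounds at final 100, 10, 1, 0.1, 0.01 µM for 72 h.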
For orientation: Tetrazolium assays rely on reduction of a dye to a coloured formazan, in cell work by metabolically active cells.

The subject of the next data set is MCF7. Kind of data set: Antiproliferative activity against human MCF7 cells incubated for 72 hrs by MTT assay. In kind it is functional, cell-based. The settings on record: MCF7, 72 h. In outline:
as §1

For the next data set, the system named is U-87 MG. Kind of data set: Antiproliferative activity against human U87MG cells incubated for 72 hrs by MTT assay. Type of data set: functional, cell-based, U-87MG ATCC. In outline:
as §1

The subject of another data set is A549. Kind of data set: Antiproliferative activity against human A549 cells incubated for 72 hrs by MTT assay. In kind it is functional, cell-based. The conditions noted are these: A549, 72 h. In outline:
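A549 in RPMI-1640 with 10% calf serum, 37 °C, 5% CO2; seeded 3000-5000 cells/well, 24 h before exposure to final 100, 10, 1, 0.1, 0.01 µM for 72 h. MTT (5 mg/ml in PBS) added, 4 h at 37 °C; formazan dissolved in DMSO, OD 570 nm. Three experiments in triplicate; IC50 from inhibition ratios.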

A short description of data set [1]: Acute toxicity in mouse dosed orally once daily and observed for 7 days by up and down procedure. In kind it is organism-based. The settings on record: in vivo, po. The gist of the method:
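Male mice, 20.1 ± 1.9 g. Compound dissolved in NMP, then diluted with PEG400 and water (NMP/PEG400/H2O 1:6:3 by volume), given by gavage at 20 ml/kg. Starting dose 10 mg/kg, single mouse per step; dose raised 1.5-fold when the animal behaved normally, continuing until a death occurred.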

In data set [2] the target is PI3-kinase p110-alpha/p85-alpha (Homo sapiens, UniProt P42336). The experiment in a line: Inhibition of p110alpha/p85alpha (unknown origin) incubated for 40 mins by luciferase based ATP depletion assay. In kind it is protein-complex assay.
PI3-kinase p110-alpha/p85-alpha, sequence (P27986 whole entry): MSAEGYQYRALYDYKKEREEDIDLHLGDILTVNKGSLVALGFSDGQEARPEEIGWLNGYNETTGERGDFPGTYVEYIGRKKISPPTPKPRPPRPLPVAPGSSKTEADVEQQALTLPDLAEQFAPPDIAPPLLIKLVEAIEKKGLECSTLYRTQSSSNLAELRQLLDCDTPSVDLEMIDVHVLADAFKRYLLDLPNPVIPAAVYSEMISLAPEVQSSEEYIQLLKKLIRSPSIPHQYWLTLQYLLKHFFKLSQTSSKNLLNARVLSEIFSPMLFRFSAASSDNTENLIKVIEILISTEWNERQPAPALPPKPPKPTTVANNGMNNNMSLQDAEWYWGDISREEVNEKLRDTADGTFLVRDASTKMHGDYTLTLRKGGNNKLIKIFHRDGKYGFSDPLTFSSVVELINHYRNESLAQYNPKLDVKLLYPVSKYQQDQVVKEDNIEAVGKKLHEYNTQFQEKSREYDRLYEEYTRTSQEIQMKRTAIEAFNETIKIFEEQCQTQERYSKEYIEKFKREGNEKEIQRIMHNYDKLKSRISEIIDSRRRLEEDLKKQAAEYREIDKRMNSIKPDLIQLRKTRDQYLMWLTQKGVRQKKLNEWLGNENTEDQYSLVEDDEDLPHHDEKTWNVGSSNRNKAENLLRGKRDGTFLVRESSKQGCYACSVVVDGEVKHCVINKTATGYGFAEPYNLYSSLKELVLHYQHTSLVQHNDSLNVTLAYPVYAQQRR
PI3-kinase p110-alpha/p85-alpha, sequence (P42336 whole entry): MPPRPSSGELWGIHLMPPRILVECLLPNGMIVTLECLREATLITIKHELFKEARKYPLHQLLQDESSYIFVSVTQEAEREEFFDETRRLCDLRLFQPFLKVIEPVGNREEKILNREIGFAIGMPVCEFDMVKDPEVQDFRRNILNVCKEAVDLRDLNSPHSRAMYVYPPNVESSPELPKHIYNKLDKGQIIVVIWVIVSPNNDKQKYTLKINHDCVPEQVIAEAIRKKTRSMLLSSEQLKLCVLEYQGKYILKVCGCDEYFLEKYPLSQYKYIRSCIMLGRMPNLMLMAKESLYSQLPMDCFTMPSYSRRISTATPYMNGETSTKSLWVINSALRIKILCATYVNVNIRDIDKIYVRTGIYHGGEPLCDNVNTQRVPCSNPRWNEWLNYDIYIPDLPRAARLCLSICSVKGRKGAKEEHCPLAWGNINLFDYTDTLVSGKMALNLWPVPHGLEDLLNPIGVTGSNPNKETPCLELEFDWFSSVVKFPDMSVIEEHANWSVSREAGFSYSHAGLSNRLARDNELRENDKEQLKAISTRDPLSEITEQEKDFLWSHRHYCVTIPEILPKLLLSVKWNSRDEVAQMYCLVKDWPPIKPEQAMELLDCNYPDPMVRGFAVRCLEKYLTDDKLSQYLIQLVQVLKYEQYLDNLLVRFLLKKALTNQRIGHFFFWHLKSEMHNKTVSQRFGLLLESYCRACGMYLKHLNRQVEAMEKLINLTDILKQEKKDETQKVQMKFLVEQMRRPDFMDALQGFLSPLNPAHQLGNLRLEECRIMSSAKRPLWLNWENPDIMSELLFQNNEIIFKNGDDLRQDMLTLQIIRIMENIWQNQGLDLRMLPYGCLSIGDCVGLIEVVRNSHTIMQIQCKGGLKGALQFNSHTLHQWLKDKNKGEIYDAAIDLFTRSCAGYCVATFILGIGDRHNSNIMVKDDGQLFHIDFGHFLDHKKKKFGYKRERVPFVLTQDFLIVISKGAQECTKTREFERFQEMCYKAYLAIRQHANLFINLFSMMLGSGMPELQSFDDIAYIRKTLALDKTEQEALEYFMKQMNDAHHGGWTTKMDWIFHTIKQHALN
For another data set, the target named is PI3K p110 beta/p85 alpha (Homo sapiens, UniProt P42338). The experiment in a line: Inhibition of p110beta/p85alpha (unknown origin) incubated for 40 mins by luciferase based ATP depletion assay. In kind it is protein-complex assay.
PI3K p110 beta/p85 alpha, sequence (P27986 whole entry): as the sequence (P27986 whole entry) above
PI3K p110 beta/p85 alpha, sequence (P42338 whole entry): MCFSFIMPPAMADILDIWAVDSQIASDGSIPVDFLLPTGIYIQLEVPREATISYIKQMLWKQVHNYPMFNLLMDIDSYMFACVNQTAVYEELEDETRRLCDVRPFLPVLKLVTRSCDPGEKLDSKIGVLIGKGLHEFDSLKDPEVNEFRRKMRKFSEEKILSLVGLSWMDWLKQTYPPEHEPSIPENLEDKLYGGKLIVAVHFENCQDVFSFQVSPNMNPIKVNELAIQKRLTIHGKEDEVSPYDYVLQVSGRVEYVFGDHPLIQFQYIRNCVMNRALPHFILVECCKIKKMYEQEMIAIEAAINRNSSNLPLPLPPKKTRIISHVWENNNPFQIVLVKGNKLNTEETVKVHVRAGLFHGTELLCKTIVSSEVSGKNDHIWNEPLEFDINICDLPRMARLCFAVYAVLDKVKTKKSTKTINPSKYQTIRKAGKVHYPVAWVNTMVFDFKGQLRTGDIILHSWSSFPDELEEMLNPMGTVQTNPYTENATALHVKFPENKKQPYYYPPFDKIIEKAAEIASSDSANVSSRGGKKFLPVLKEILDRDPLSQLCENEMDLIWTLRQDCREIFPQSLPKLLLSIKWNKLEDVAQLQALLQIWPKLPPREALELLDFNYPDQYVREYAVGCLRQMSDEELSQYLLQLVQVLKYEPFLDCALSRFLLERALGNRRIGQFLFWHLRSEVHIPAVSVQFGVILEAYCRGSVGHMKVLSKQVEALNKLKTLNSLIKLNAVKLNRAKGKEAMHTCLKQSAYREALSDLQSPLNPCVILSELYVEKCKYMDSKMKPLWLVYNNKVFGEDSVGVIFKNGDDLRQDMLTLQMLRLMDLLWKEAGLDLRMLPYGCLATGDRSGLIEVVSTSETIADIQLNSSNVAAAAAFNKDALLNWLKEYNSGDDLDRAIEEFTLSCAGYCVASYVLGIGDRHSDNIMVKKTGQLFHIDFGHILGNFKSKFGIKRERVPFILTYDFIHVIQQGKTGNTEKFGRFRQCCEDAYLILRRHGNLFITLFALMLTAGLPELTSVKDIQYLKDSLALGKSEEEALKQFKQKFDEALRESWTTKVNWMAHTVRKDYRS
The target of data set [3] is PI3-kinase subunit gamma/Phosphoinositide 3-kinase regulatory subunit 5 (Homo sapiens, UniProt P48736). The experiment in a line: Inhibition of p110gamma/PIK3R5 (unknown origin) incubated for 40 mins by luciferase based ATP depletion assay. Type of data set: protein-complex assay.
The target in data set [4] is PI3-kinase p110-delta/p85-alpha (Homo sapiens, UniProt O00329). The experiment in a line: Inhibition of p110delta/p85alpha (unknown origin) incubated for 40 mins by luciferase based ATP depletion assay. In kind it is protein-complex assay.
PI3-kinase p110-delta/p85-alpha, sequence (P27986 whole entry): as the sequence (P27986 whole entry) above
PI3-kinase p110-delta/p85-alpha, sequence (O00329 whole entry): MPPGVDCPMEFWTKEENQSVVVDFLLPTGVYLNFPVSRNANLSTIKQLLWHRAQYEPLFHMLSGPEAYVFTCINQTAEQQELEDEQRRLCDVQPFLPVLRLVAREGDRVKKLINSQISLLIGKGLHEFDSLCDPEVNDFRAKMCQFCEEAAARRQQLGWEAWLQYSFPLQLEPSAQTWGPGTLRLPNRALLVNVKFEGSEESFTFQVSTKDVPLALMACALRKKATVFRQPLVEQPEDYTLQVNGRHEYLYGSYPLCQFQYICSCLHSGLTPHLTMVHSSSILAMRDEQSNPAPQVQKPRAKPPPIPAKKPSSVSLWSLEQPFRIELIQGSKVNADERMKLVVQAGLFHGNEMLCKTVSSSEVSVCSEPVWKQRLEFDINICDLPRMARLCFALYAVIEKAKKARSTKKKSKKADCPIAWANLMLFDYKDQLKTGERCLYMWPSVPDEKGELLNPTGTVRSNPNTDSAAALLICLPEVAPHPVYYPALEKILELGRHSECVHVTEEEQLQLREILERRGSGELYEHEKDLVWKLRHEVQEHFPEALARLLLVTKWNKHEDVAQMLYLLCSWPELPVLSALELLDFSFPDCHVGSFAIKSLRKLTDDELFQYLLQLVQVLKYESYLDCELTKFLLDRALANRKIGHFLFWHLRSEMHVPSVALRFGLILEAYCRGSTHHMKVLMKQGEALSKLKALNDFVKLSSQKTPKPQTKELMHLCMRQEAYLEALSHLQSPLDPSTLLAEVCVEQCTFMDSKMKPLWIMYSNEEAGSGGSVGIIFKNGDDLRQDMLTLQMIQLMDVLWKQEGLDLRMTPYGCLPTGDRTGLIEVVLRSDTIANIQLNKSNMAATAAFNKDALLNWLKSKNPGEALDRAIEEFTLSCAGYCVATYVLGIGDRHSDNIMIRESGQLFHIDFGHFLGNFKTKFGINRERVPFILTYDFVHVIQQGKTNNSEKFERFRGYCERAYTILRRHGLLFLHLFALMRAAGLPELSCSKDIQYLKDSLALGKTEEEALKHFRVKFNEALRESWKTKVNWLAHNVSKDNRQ
The next data set deals with mTORC1 (Homo sapiens, UniProt P42345). Kind of data set: Inhibition of mTORC1 (unknown origin) incubated for 40 mins by luciferase based ATP depletion assay. In kind it is protein-complex assay.
Data set [5] deals with CCRF S-180. The experiment in a line: Anticancer activity against mouse S180 cells transplanted in mouse assessed as reduction in tumor weight at 1 mg/kg, po dosed once daily for 8 days. Type of data set: functional. The conditions noted are these: CCRF S-180, po, 192 h.
The test system of data set [6] is CCRF S-180. The experiment in a line: Anticancer activity against mouse S180 cells transplanted in mouse assessed as reduction in tumor weight at 3 mg/kg, po dosed once daily for 8 days. In kind it is functional. The settings on record: CCRF S-180, po, 192 h.
Data set [7] concerns CCRF S-180. The experiment in a line: Anticancer activity against mouse S180 cells transplanted in mouse assessed as reduction in tumor weight at 10 mg/kg, po dosed once daily for 8 days. In kind it is functional. The conditions noted are these: CCRF S-180, po, 192 h.
For a further data set, the system named is Mus musculus. Kind of data set: Toxicity in mouse S180 cells transplanted mouse assessed as increase in body weight at 1 to 10 mg/kg, po dosed once daily for 8 days. The conditions noted are these: in vivo, 192 h. In kind it is organism-based, CCRF S-180. In outline: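 S180 flank homograft mice (3×10^6 cells s.c., 8 per group) dosed orally once daily for 8 days at 1.0, 3.0 or 10.0 mg/kg in NMP/PEG400/H2O (1:6:3), solvent-only controls; body weights recorded daily and again at sacrifice on Day 9.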

Data on 24 compounds can be found in ChEMBL document CHEMBL3612008, “Synthesis and anticancer effects evaluation of 1-alkyl-3-(6-(2-methoxy-3-sulfonylaminopyridin-5-yl)benzo[d]thiazol-2-yl)urea as anticancer agents with low toxicity” (Bioorg Med Chem, 2015).

pIC50: −log10 of the molar value.

Regarding `CC(=O)Nc1nc2ccc(-c3cnc(Cl)c(NS(=O)(=O)c4ccc(F)cc4)c3)cc2s1`, the pIC50 in the data set on HCT-116 was 6.36; in the data set with MCF7, 6.37; in the data set on U-87 MG, 6.36; in the data set on A549 it was 6.39. The compound further registered an LD50 at 168 h in data set [1] of 20 mg/kg.

Compound `CCCNc1nc2ccc(-c3cnc(Cl)c(NS(=O)(=O)c4ccc(F)cc4)c3)cc2s1` gave a pIC50 with HCT-116 of less than 4.70.

Compound `O=S(=O)(Nc1cc(-c2ccc3nc(NC4CC4)sc3c2)cnc1Cl)c1ccc(F)cc1` showed a pIC50 with HCT-116 of 5.24.

Consider `COc1ncc(-c2ccc3nc(NC4CC4)sc3c2)cc1NS(=O)(=O)c1ccc(F)cc1`, for which the pIC50 was 5.81 in the data set with HCT-116, 6.35 in the data set on MCF7, 5.82 in the data set with U-87 MG and 5.88 in the data set with A549.

With `CCOC(=O)CNc1nc2ccc(-c3cnc(OC)c(NS(=O)(=O)c4ccc(F)cc4)c3)cc2s1`, the pIC50 with HCT-116 is less than 4.70.

On to `O=C(Nc1nc2ccc(-c3cnc(Cl)c(NS(=O)(=O)c4ccc(F)cc4)c3)cc2s1)NC1CC1`, for which the pIC50 is 5.76 in the data set with HCT-116, 5.96 with MCF7, 5.76 in the data set on U-87 MG and 5.99 in the data set on A549.

With `CCN(CC)CCNC(=O)Nc1nc2ccc(-c3cnc(Cl)c(NS(=O)(=O)c4ccc(F)cc4)c3)cc2s1`, the pIC50 in the data set on HCT-116 is 6.04; in the data set on MCF7 it was 6.15; in the data set on U-87 MG it was 5.86; in the data set on A549 it was 5.28.

Turning to `O=C(NCCN1CCOCC1)Nc1nc2ccc(-c3cnc(Cl)c(NS(=O)(=O)c4ccc(F)cc4)c3)cc2s1`, the pIC50 in the data set on HCT-116 was 5.53; with MCF7 it was 6.02; in the data set with U-87 MG, 5.62; in the data set on A549, 5.17.

For `CNC(=O)Nc1nc2ccc(-c3cnc(OC)c(NS(=O)(=O)c4ccc(F)cc4)c3)cc2s1`, the pIC50 in the data set on HCT-116 is 6.06; with MCF7 it was 5.92; in the data set on U-87 MG, 5.91; with A549, 5.81. In data set [1], this compound displayed an LD50 at 168 h of 40 mg/kg.

`COc1ncc(-c2ccc3nc(NC(=O)NC4CC4)sc3c2)cc1NS(=O)(=O)c1ccc(F)cc1`: the pIC50 with HCT-116 was 6.33; with MCF7 it was 5.92; in the data set with U-87 MG it was 6.28; in the data set with A549, 6.05.

`CCN(CC)CCNC(=O)Nc1nc2ccc(-c3cnc(OC)c(NS(=O)(=O)c4ccc(F)cc4)c3)cc2s1`: the pIC50 with HCT-116 is 6.52; in the data set with MCF7 it was 6.49; in the data set on U-87 MG it was 6.41; with A549, 6.35; in data set [2], 7.89; against PI3K p110 beta/p85 alpha, 7.05. The values for the pIC50 (in [3]; in data set [4]; on mTORC1) were 7.96, 6.83 and 7.11, respectively. In data set [1], the LD50 at 168 h was 320 mg/kg. Further, the inhibition in vivo at 1 mg/kg in the data set with CCRF S-180 [5] was 27.2%. The inhibition in vivo at 3 mg/kg in the data set on CCRF S-180 [6] came out at 44.3%. For the same compound, the inhibition in vivo at 10 mg/kg in the data set on CCRF S-180 [7] stood at 56.2%. Also, the Activity result in the data set with Mus musculus was “Non-toxic”.

Regarding `COc1ncc(-c2ccc3nc(NC(=O)NCCN4CCOCC4)sc3c2)cc1NS(=O)(=O)c1ccc(F)cc1`, the pIC50 was 6.28 with HCT-116, 6.12 in the data set with MCF7, 6.31 in the data set with U-87 MG and 6.37 with A549.

In the case of `COc1ncc(-c2ccc3nc(NC(=O)NCCN4CCCC4)sc3c2)cc1NS(=O)(=O)c1ccc(F)cc1`, the pIC50 in the data set with HCT-116 was 6.51; in the data set with MCF7, 6.39; in the data set with U-87 MG, 6.44; in the data set on A549 it was 6.52. In addition, in [1], the LD50 at 168 h amounted to 300 mg/kg.

Take `COc1ncc(-c2ccc3nc(NC(=O)NCCN4CCCCC4)sc3c2)cc1NS(=O)(=O)c1ccc(F)cc1`: the pIC50 in the data set on HCT-116 is 6.21; in the data set on MCF7, 6.35; in the data set on U-87 MG, 6.12; with A549 it was 6.48.

As for `COc1ncc(-c2ccc3nc(NC(=O)NCCN4CCN(C)CC4)sc3c2)cc1NS(=O)(=O)c1ccc(F)cc1`, the pIC50 was 6.27 in the data set on HCT-116, 6.33 in the data set on MCF7, 6.36 in the data set on U-87 MG and 6.26 in the data set on A549. In data set [1], this compound came in with an LD50 at 168 h of 300 mg/kg.

In the case of `COc1ncc(-c2ccc3nc(NC(=O)NCCN(C)C)sc3c2)cc1NS(=O)(=O)c1ccc(F)cc1`, the pIC50 is 6.62 with HCT-116, 6.30 in the data set on MCF7, 5.99 in the data set with U-87 MG and 6.33 in the data set with A549.

Turning to `CCN(CC)CCNC(=O)Nc1nc2ccc(-c3cnc(OC)c(NS(=O)(=O)c4ccc(C)cc4)c3)cc2s1`, the pIC50 is 6.74 in the data set on HCT-116, 6.77 with MCF7, 6.44 with U-87 MG and 6.51 in the data set on A549.

Turning to `COc1ccc(-c2ccc3nc(NC(=O)NCCN4CCOCC4)sc3c2)cn1`, the pIC50 in the data set with HCT-116 is less than 4.70; with MCF7, less than 4.70; in the data set with U-87 MG, 5.14; in the data set with A549, 5.29.

Turning to `COc1ncc(-c2ccc3nc(NC(=O)NCCN4CCOCC4)sc3c2)cc1C#N`, the pIC50 in the data set on HCT-116 is 5.34; in the data set with MCF7 it was 5.64; in the data set on U-87 MG, 5.08; in the data set with A549, 5.33.

`COc1ncc(-c2ccc3nc(NC(=O)NCCN4CCOCC4)sc3c2)cc1NS(=O)(=O)C1CC1`: the pIC50 with HCT-116 is 6.19; in the data set with MCF7, 5.74; with U-87 MG it was 5.78; with A549, 5.72.

`COc1ncc(-c2ccc3nc(NC(=O)NCCN4CCOCC4)sc3c2)cc1NS(=O)(=O)c1ccc(Cl)cc1`: the pIC50 with HCT-116 is 6.27; in the data set on MCF7, 6.19; in the data set with U-87 MG, 5.98; in the data set with A549 it was 6.28.

For `COc1ncc(-c2ccc3nc(NC(=O)NCCN4CCOCC4)sc3c2)cc1NS(=O)(=O)c1ccc(C)cc1`, the pIC50 in the data set on HCT-116 was 6.24; in the data set with MCF7, 6.68; in the data set with U-87 MG, 6.28; with A549, 6.42.

With `COc1ncc(-c2ccc3nc(NC(=O)NCCN4CCOCC4)sc3n2)cc1NS(=O)(=O)c1ccc(F)cc1`, the pIC50 in the data set on HCT-116 is 6.60; in the data set on MCF7 it was 6.59; in the data set with U-87 MG, 6.32; in the data set on A549, 6.31.

For the compound `Cn1c(=O)n(-c2ccc(C(C)(C)C#N)cc2)c2c3cc(-c4cnc5ccccc5c4)ccc3ncc21` [DACTOLISIB], the values for the pIC50 with MCF7, in the data set on U-87 MG and in the data set on A549 were 6.32, 5.85 and 6.12, respectively.

Broadly, the pIC50 is the IC50 on a negative log10 scale, so that one unit is a factor of ten. Broadly, the LD50 is the dose expected to kill half of the subjects tested. Lower therefore signals greater toxicity. As a reminder, the inhibition in vivo is how much of the control response was suppressed.
